In brackets after ≈: the same amount, converted by molar mass.
How the values were obtained:
[1] = Hemolytic activity in human RBC assessed as hemolysis at 1000 ug/ml after 1 hr; type: ADME, cell-based; details: erythrocyte
Escherichia coli = assay: Antimicrobial activity against Escherichia coli ATCC 25922; type: functional
[2] = Stability in aqueous solution at pH7.4 after 48 hrs; type: physicochemical; details: buffer, pH 7.4, 48 h
[3] = Stability in presence of alpha-chymotrypsin after 48 hrs; type: ADME
Summary of the method: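 Digestion with α-chymotrypsin (2 μg/mL final) of 100 μg/mL compound in 100 mM Tris-HCl with 10 mM CaCl2. Aliquots taken at 0, 15, 30, 60, 120, 240 min, 24 and 48 h. Quenched with 10% acetic acid plus atenolol external standard, then quantified by LC-MS/MS in positive MRM mode, in duplicate. Remaining compound expressed relative to enzyme-free control.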

Question: For `N=C(N)NCCC[C@H](NC(=O)C(CN)(CCC1CCCCC1)CCC1CCCCC1)C(N)=O`, which Activity [1] is on record?
Answer: Non-toxic

Question: What about the MBC (Escherichia coli) of the same molecule?
Answer: 289 µM (≈ 134 µg/mL)

Question: What about the MIC (Escherichia coli) of the same molecule?
Answer: 144 µM (≈ 66.9 µg/mL)

Question: What about the Stability [2] of the same molecule?
Answer: Stable

Question: And the Stability [3]?
Answer: Stable
